Assay results published in ChEMBL document CHEMBL2086239, “Synthesis and biological evaluation of combretastatin-amidobenzothiazole conjugates as potential anticancer agents” (Eur J Med Chem, 2012).
The source made the active and inactive calls. The rule behind the calls is not given here.

Tests used:
PC-3 = assay: Growth inhibition of human PC3 cells after 48 hrs by SRB assay; type: functional; conditions: PC-3, 48 h
How it was run: (§1)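 NCI 60-cell-line screen: after preliminary screening, tested at five dose concentrations on 59 human tumour lines covering leukemia, lung, colon, CNS, melanoma, ovarian, renal, prostate and breast.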

SF-539 = assay: Growth inhibition of human SF539 cells after 48 hrs by SRB assay; type: functional; conditions: SF-539, 48 h
How it was run: (§2)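 NCI 60-cell-line panel, five-dose testing after preliminary screen; sulforhodamine B protein assay in DMEM with 10% FBS, 37 °C, 5% CO2, 100% humidity. Cells seeded and incubated 24 h before compound addition, then exposed 48 h. Absorbance read at 560 nm; growth percentage relative to control wells; GI50 taken as concentration giving 50% growth inhibition.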

Malme-3M = assay: Growth inhibition of human MALME-3M cells after 48 hrs by SRB assay; type: functional; how it was run: as §1
SK-OV-3 = assay: Growth inhibition of human SKOV3 cells after 48 hrs by SRB assay; type: functional; conditions: SK-OV-3, 48 h; how it was run: as §2
UACC-62 = assay: Growth inhibition of human UACC62 cells after 48 hrs by SRB assay; type: functional; conditions: UACC-62, 48 h; how it was run: as §2
T47D = assay: Growth inhibition of human T47D cells after 48 hrs by SRB assay; type: functional; how it was run: as §2
CCRF-CEM = assay: Growth inhibition of human CCRF-CEM cells after 48 hrs by SRB assay; type: functional; how it was run: as §1
IMR-32 = assay: Cytotoxicity against human IMR32 cells after 48 hrs assessed as inhibition of cell growth at 10 uM after 48 hrs by SRB assay relative to control; type: functional; conditions: IMR-32, 48 h, read-out: GI
How it was run: (§3)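 SRB protein assay in DMEM with 10% FBS at 37 °C, 5% CO2, 100% relative humidity. Cells seeded in 96-well plates, incubated 24 h, then exposed to drug at 10 µM for 48 h and processed per standard protocol. Absorbance read at 560 nm; growth percentage calculated for test wells relative to control wells.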

MCF7 [1] = assay: Cell cycle arrest in human MCF7 cells assessed as accumulation at G1 phase at 4 uM after 24 hrs by FACS analysis (reference value: 58.33%); type: functional
MDA-MB-231 = assay: Growth inhibition of human MDA-MB-231 cells after 48 hrs by SRB assay; type: functional; conditions: MDA-MB-231, 48 h; how it was run: as §1
K562 = assay: Growth inhibition of human K562 cells after 48 hrs by SRB assay; type: functional; conditions: K562, 48 h; how it was run: as §1
BT-549 = assay: Growth inhibition of human BT549 cells after 48 hrs by SRB assay; type: functional; conditions: BT-549, 48 h; how it was run: as §1
COLO 205 = assay: Growth inhibition of human COLO205 cells after 48 hrs by SRB assay; type: functional; conditions: COLO 205, 48 h; how it was run: as §1
HOP-62 = assay: Growth inhibition of human HOP62 cells after 48 hrs by SRB assay; type: functional; conditions: HOP-62, 48 h; how it was run: as §1
SF-295 = assay: Growth inhibition of human SF295 cells after 48 hrs by SRB assay; type: functional; conditions: SF-295, 48 h; how it was run: as §2
MCF7 [2] = assay: Cell cycle arrest in human MCF7 cells assessed as accumulation at G2/M phase at 4 uM after 24 hrs by FACS analysis (reference value: 34.88%); type: functional
OVCAR-4 = assay: Growth inhibition of human OVCAR4 cells after 48 hrs by SRB assay; type: functional; conditions: OVCAR-4, 48 h; how it was run: as §1
DU-145 = assay: Growth inhibition of human DU145 cells after 48 hrs by SRB assay; type: functional; conditions: DU-145, 48 h; how it was run: as §1
HOP-92 = assay: Growth inhibition of human HOP92 cells after 48 hrs by SRB assay; type: functional; conditions: HOP-92, 48 h; how it was run: as §1
RPMI-8226 = assay: Growth inhibition of human RPMI8226 cells after 48 hrs by SRB assay; type: functional; conditions: RPMI-8226, 48 h; how it was run: as §1
A549 = assay: Cytotoxicity against human A549 cells assessed as inhibition of cell growth at 10 uM after 48 hrs by SRB assay relative to control; type: functional; conditions: for inhibition of growth at 10 µM: A549, 48 h, read-out: GI; how it was run: as §3
NCI-H322M = assay: Growth inhibition of human NCI-H322M cells after 48 hrs by SRB assay; type: functional; how it was run: as §1
NCI-H226 = assay: Growth inhibition of human NCI-H226 cells after 48 hrs by SRB assay; type: functional; conditions: NCI-H226, 48 h; how it was run: as §1
SF-268 = assay: Growth inhibition of human SF268 cells after 48 hrs by SRB assay; type: functional; conditions: SF-268, 48 h; how it was run: as §1
HCT-116 = assay: Growth inhibition of human HCT116 cells after 48 hrs by SRB assay; type: functional; conditions: HCT-116, 48 h; how it was run: as §1
EKVX = assay: Growth inhibition of human EKVX cells after 48 hrs by SRB assay; type: functional; how it was run: as §1
OVCAR-8 = assay: Growth inhibition of human OVCAR8 cells after 48 hrs by SRB assay; type: functional; conditions: OVCAR-8, 48 h; how it was run: as §1
MCF7 [3] = assay: Cytotoxicity against human MCF7 cells at 4 uM after 24 hrs by MTT assay; type: functional, cell-based
How it was run: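 MCF-7 cells grown in DMEM with 10% fetal calf serum, penicillin and streptomycin at 37 °C, 5% CO2. Seeded at 10,000 cells/well, incubated overnight, then treated 24 h at 4 µM. Medium replaced with fresh medium plus MTT dye, incubated 2 h at 37 °C. Absorbance read at 570 nm; O.D. taken as viability versus untreated control.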

Work on `COc1ccc(/C=C\c2cc(OC)c(OC)c(OC)c2)cc1OCC(=O)Nc1ccc2nc(C)sc2c1` yielded a GI50 (PC-3) of 2.8 µM, a GI50 (SF-539) of 2.56 µM and a GI50 (Malme-3M) of 2.84 µM. The GI50 (SK-OV-3) was 5.27 µM, the GI50 (UACC-62) was 2.19 µM and the GI50 (T47D) was 9.41 µM. For the same compound, the GI50 (CCRF-CEM) was 3.41 µM, the inhibition of growth at 10 µM (IMR-32) was 62% and the Activity (MCF7 [1]) was 55.2%. It also gave a GI50 (MDA-MB-231) of 5.45 µM, a GI50 (K562) of 2.19 µM and a GI50 (BT-549) of 3.05 µM. It also gave a GI50 (COLO 205) of 4.4 µM, a GI50 (HOP-62) of 3.09 µM and a GI50 (SF-295) of 2.45 µM. For the same compound, the Activity (MCF7 [2]) was 37.09%, the GI50 (OVCAR-4) was 2.64 µM and the GI50 (DU-145) was 3.81 µM. The GI50 (HOP-92) was 2.38 µM, the GI50 (RPMI-8226) was 1.98 µM and the “growth inhibition (GI)” value (A549) was “inactive”. The GI50 (NCI-H322M) was 6.74 µM, the GI50 (NCI-H226) was 2.75 µM and the GI50 (SF-268) was 3.61 µM. The GI50 (HCT-116) was 3.57 µM, the GI50 (EKVX) was 4.05 µM and the GI50 (OVCAR-8) was 2.12 µM.

For `COc1ccc(/C=C\c2cc(OC)c(OC)c(OC)c2)cc1OCC(=O)Nc1nc2ccc(F)cc2s1`, the Activity (MCF7 [3]) was “Active”, the GI50 (PC-3) was 6.74 µM and the GI50 (SF-539) was 4.51 µM. For the same compound, the GI50 (Malme-3M) was 5.22 µM, the GI50 (SK-OV-3) was 8 µM and the GI50 (UACC-62) was 4.05 µM. The GI50 (T47D) was 3.39 µM, the GI50 (CCRF-CEM) was 3.7 µM and the inhibition of growth at 10 µM (IMR-32) was 77%. The Activity (MCF7 [1]) was 44.28%, the GI50 (MDA-MB-231) was 9.34 µM and the GI50 (K562) was 3.62 µM. It also gave a GI50 (BT-549) of 16.7 µM, a GI50 (COLO 205) of 7.78 µM and a GI50 (HOP-62) of 5.7 µM. The GI50 (SF-295) was 4.29 µM, the Activity (MCF7 [2]) was 42.08% and the GI50 (OVCAR-4) was 7.3 µM. For the same compound, the GI50 (DU-145) was 8.97 µM, the GI50 (HOP-92) was 5.73 µM and the GI50 (RPMI-8226) was 6.36 µM. The inhibition of growth at 10 µM (A549) was 44%, the GI50 (NCI-H322M) was “inactive” and the GI50 (NCI-H226) was 5.6 µM. For the same compound, the GI50 (SF-268) was 7.23 µM, the GI50 (HCT-116) was 4.48 µM and the GI50 (EKVX) was 5.72 µM. For the same compound, the GI50 (OVCAR-8) was 7.15 µM.

In the case of `COc1ccc(/C=C\c2cc(OC)c(OC)c(OC)c2)cc1OCC(=O)Nc1nc2ccc(OC(F)(F)F)cc2s1`, the GI50 (PC-3) was 5.12 µM, the GI50 (SF-539) was 2.28 µM and the GI50 (SK-OV-3) was 8.42 µM. It also gave a GI50 (UACC-62) of 5.11 µM, a GI50 (T47D) of 3.95 µM and a GI50 (CCRF-CEM) of 4.12 µM. For the same compound, the inhibition of growth at 10 µM (IMR-32) was 44%, the Activity (MCF7 [1]) was 59.04% and the GI50 (MDA-MB-231) was 5.16 µM. It also gave a GI50 (K562) of 3.43 µM, a GI50 (BT-549) of 10.5 µM and a GI50 (COLO 205) of 43.3 µM. The GI50 (HOP-62) was 7.09 µM, the GI50 (SF-295) was 3.7 µM and the Activity (MCF7 [2]) was 33.45%. It also gave a GI50 (OVCAR-4) of 5.34 µM, a GI50 (DU-145) of 4.11 µM and a GI50 (HOP-92) of 2.74 µM. For the same compound, the GI50 (RPMI-8226) was 5.83 µM, the inhibition of growth at 10 µM (A549) was 40% and the GI50 (NCI-H322M) was “inactive”. For the same compound, the GI50 (NCI-H226) was 4.3 µM, the GI50 (SF-268) was 6.01 µM and the GI50 (HCT-116) was 3.92 µM. It also gave a GI50 (EKVX) of 7.89 µM and a GI50 (OVCAR-8) of 5 µM.
